Compound activity from PubChem.
In the library only some 3.4% were active in any assay of this set; here they are far more common.
ROMK primary: modulates human ROMK potassium channel activity. 2% of 130,000 active. AID 1918. Tet-inducible ROMK, thallium flux fluorescence; actives lie on both sides. P48048. B-score at 10 µM;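 active = signal ratio slope over the read window, or its plate-corrected B-score, at least 3 SD from the plate mean, either direction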;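 also: B-score of the F/F0 ratio slope over 7 to 12 s after thallium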
Mdm2 ligase inh: inhibitors of human Mdm2 E3 ubiquitin ligase; AID 1230; Q00987; 0.11% of 210,000 active; signal enhancement, % at 5 µM; cell-based MDM2 ubiquitination luciferase reporter, 2 h; 0 = plate control, 100 = twice control, blank-subtracted;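 active = signal enhancement of 30% or more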;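 also: luminescence tracks abundance of the self-degrading MDM2-luciferase fusion protein; higher signal means inhibition of MDM2 E3 ligase activity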
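Assay system: stable mammalian line carrying autodegrading MDM2–luciferase fusion reporter; amount: 2000 cells seeded into each well; buffer or medium: DMEM; benchmarks: plate control and blank wells; signal: luciferase luminescence; timing: 2 h compound exposure at 37 °C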
DTT redox prof: compounds producing H2O2 with reducing agent – biochemical, NIH compound library profiling, artefact control for MLSCN library redox annotation, primary screen. DTT-dependent redox cycling H2O2, phenol red/HRP absorbance; 100% = 100 µM peroxide control, 0% = buffer. activation, % at 10 µM. 0.03% of 200,000 active. AID 878;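 active = activation of at least 50% relative to the plate's high and low controls in the primary single-dose screen; inactive = activation below 50%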;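 also: compound incubated with DTT at 0.8 mM final as the reducing agent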
p97 inhibitor: human p97 ATPase inhibition; P55072; recombinant p97 ATPase, Kinase-Glo ATP luminescence, 3 h; 0.42% of 220,000 active; inhibition, % at 8 µM; in the data active = inhibition above about 15%;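 also: 0% = DMSO vehicle and 100% = wells lacking enzyme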
PKD1 inh: PKD1 (human) kinase inhibition | Q15139 | PKD1 kinase fluorescence polarization assay | inhibition, % (no concentration beside the values) | 0.056% of 200,000 active | AID 797; in the data active = inhibition above about 50%
Cl transport mod: modulates chloride dependent transport by human KCC2; Q9H2X9; KCC2 cells, thallium flux FluoZin-2 fluorescence; B-score of Tl+ flux slope (higher = more flux/activation; lower = inhibition) at 10 µM; 2.2% of 190,000 active; AID 1456;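 active = thallium flux slope and its plate-corrected score both differing from the plate sample mean at a set confidence after two filtering rounds, in either direction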;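 also: slope of fluorescence scaled to starting intensity during 10 to 20 s after thallium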
ROMK hit retest: confirmation of human ROMK potassium channel modulators; shares compounds with ROMK primary; ROMK thallium flux, fluorescence ratio; active compounds read low; normalized thallium flux (F/F0 slope) at 10 µM; 54% of 3,000 active;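 active = Flux at 10 µM at least 3 SD below or above vehicle control mean in one or both replicates; inconclusive = no clear call, values can overlap the other calls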
The depositor's hits bear a star; i = inactive; ? = inconclusive; . = not tested or not shown.

SMILES	ROMK primary	Mdm2 ligase inh	DTT redox prof	p97 inhibitor	PKD1 inh	Cl transport mod	ROMK hit retest
Fc1ccc(-c2nn(-c3ccccc3)cc2CNCc2ccccc2)cc1	-2.57*	-1.9	0.3	-1.3	-2.2	-0.515	0.0467*
COc1ccc(C(=O)NCc2ccc(S(N)(=O)=O)cc2)cc1[N+](=O)[O-]	-12.9*	-14.6	-1.4	-2.2	-5.5	-0.567	0.0886
COCCN(CC(=O)NC1CCCCC1)C(=O)/C=C/C(=O)c1ccc(OC)cc1O	-4.97*	-19.3	-0.3	0.9	-7.4	0.0296	0.0534*
Cc1ccc(-c2csc(NC(=O)CCNC(=O)c3ccco3)n2)cc1	0.482	-8.6	-0.3	-2.2	4.7	-2.24	.
O=C(Nc1ccccc1OC(F)F)c1ccc(F)cc1	.	-11.8	-3.2	3.9	0.3	0.023	.
O=C(O)C1CCc2sc3[nH]c(=S)n(-c4ccccc4)c(=O)c3c21 (stereo not given)	.	-11.4	.	1.7	.	-0.0228	.
O=C(Cc1ccc(Cl)cc1)NNS(=O)(=O)c1ccc([N+](=O)[O-])cc1	0.00553	-18.1	3.2	-3.2	2.7	-0.657	.
O=C(Cn1cc(C(F)(F)F)ccc1=O)N/N=C/c1ccccc1O	.	-3.8	.	7.1	.	0.0591	.
CCn1c(SCc2nc3ccccc3[nH]2)nnc1-c1cccs1	-1.12	8.9	-0.5	-2.1	-2.7	.	.
CN(C)CCN1C(=O)c2oc3ccc(F)cc3c(=O)c2C1c1ccncc1 (stereo not given)	.	-12.6	-0.8	-2.4	-8.2	1.76	.
COc1ccccc1N(CC(=O)Nc1c(C)n(C)n(-c2ccccc2)c1=O)S(=O)(=O)c1ccc(C)cc1	-0.635	18.5	0.0	0.6	5.5	-0.803	.
CC1=C(C(=O)OCc2ccccc2)C(c2ccsc2)C(C#N)=C(N)O1 (stereo not given)	-1.61	-4.0	-0.3	-11.7	4.3	-0.809	.
CC(C)(C)c1ccc(-c2cn(-c3ccc(Br)cc3)c3[n+]2CCCS3)cc1	-2.54*	-42.2	-0.1	1.4	5.3	0.108	0.0553*
Cc1cc(C)nc(SCc2cc(=O)c(OC(=O)c3cc([N+](=O)[O-])ccc3Cl)co2)n1	.	-11.3	0.4	2.2	-7.9	-0.884	.
CCOC(=O)C(=O)Nc1ccc(S(=O)(=O)N2CCOCC2)cc1OC	.	2.4	0.0	-5.1	10.5	-0.487	.
O=C(NC(Nc1nc2ccc([N+](=O)[O-])cc2s1)(C(F)(F)F)C(F)(F)F)c1ccccc1Cl	.	-59.8	0.8	10.7	-5.2	0.81	?
C=C(C)CNC(=S)N/N=C/c1ccc([N+](=O)[O-])cc1	-0.243	-7.7	-2.8	-4.5	-1.0	1.5	.
CC1CC(C)CN(C(=O)C2CCCN(S(=O)(=O)c3cnc[nH]3)C2)C1 (stereo not given)	-0.348	-4.8	.	-0.2	.	0.504	.
Cc1ccc(CN2C3CCCC2CC(NC(=O)c2ccc(C)cc2)C3)cc1 (stereo not given)	-2.75*	-3.4	-1.8	0.2	-1.8	-0.388	0.0558*
CC(CSc1nc2ccccc2s1)Cn1c(N2CCCC2)nc2c1c(=O)[nH]c(=O)n2C (stereo not given)	-3.07*	-9.9	1.7	0.8	1.5	.	0.0599*
O=C(CCC1CCCCC1)NNC(=O)NC12CC3CC(CC(C3)C1)C2	-3.09*	-6.8	-0.1	-3.0	5.0	0.36	0.0706
Cn1c(C2CCCCC2)nc2c1c(=O)[nH]c(=O)n2Cc1ccccc1	3.2*	-6.2	0.5	1.3	-1.2	0.0309	0.0982*
COc1ccc(-c2nc3ccccc3[nH]2)cc1	-0.00132	-8.4	0.2	-43.4	-6.5	0.0684	.
O=C(NC(=S)Nc1ccc(O)cc1)c1ccccc1Cl	-1.35e-05	-3.6	-0.4	-4.1	-0.7	0.705	.
CC1Cc2nc(SCC(=O)N3CCN(c4ccccc4)CC3)n(CCc3ccccc3)c(=O)c2S1 (stereo not given)	.	-21.5	0.3	3.8	3.5	-0.515	0.0641*
COc1ccc(-c2cc(C(=O)Nc3cc(C)nn3-c3ccccc3)no2)cc1OC	3.69*	8.9	-0.2	3.2	-7.5	0.221	0.0766
COc1ccccc1NC(=O)C(C)Sc1nnnn1C (stereo not given)	.	-10.8	.	.	.	.	.
CCC(=O)n1nc(NCc2ccc(OC)c(OC)c2)nc1NCc1ccc(OC)c(OC)c1	-0.404	-6.1	0.0	-6.5	-5.9	0.000867	.
CN(C)c1ccc(-c2nnc(-c3cccs3)o2)cc1	-0.689	-65.6	-0.3	0.2	-2.4	-0.471	.
